Experimental data taken from ChEMBL document CHEMBL3856229, “Hybrid Antibiotic Overcomes Resistance in P. aeruginosa by Enhancing Outer Membrane Penetration and Reducing Efflux” (J Med Chem, 2016).
Calls of active or inactive are those of the source. The rule behind the calls is not given here.

Legend:
Pseudomonas aeruginosa [1] = assay: Antibacterial activity against multidrug-resistant/tobramycin-susceptible Pseudomonas aeruginosa isolate 86052; type: functional
Escherichia coli [2] = assay: Antibacterial activity against gentamicin/tobramycin/ciprofloxacin-resistant Escherichia coli isolate CANWARD-2011 97615 harboring AAC3-2A after 24 hrs by microtitre broth dilution method; type: functional; conditions: isolate CANWARD-2011 97615, 24 h
Klebsiella pneumoniae = assay: Antibacterial activity against Klebsiella pneumoniae ATCC 13883 after 24 hrs by microtitre broth dilution method; type: functional; conditions: ATCC 13883, 24 h
Pseudomonas aeruginosa [3] = assay: Antibacterial activity against multidrug/extremely drug-resistant/colistin-susceptible Pseudomonas aeruginosa isolate 260-97103; type: functional
Pseudomonas aeruginosa [4] = assay: Antibacterial activity against Pseudomonas aeruginosa PAO1; type: functional
Pseudomonas aeruginosa [5] = assay: Antibacterial activity against multidrug-resistant/tobramycin-susceptible Pseudomonas aeruginosa isolate 86053; type: functional
Pseudomonas aeruginosa [6] = assay: Antibacterial activity against multidrug-resistant/tobramycin-susceptible Pseudomonas aeruginosa isolate 86079; type: functional
Pseudomonas aeruginosa [7] = assay: Antibacterial activity against multidrug-resistant/tobramycin-susceptible Pseudomonas aeruginosa isolate 86141; type: functional
Pseudomonas aeruginosa [8] = assay: Antibacterial activity against multidrug-resistant/tobramycin-susceptible Pseudomonas aeruginosa isolate 92014; type: functional
Pseudomonas aeruginosa [9] = assay: Antibacterial activity against multidrug-resistant/tobramycin-susceptible Pseudomonas aeruginosa isolate 108590; type: functional
Pseudomonas aeruginosa [10] = assay: Antibacterial activity against multidrug-resistant/tobramycin-susceptible Pseudomonas aeruginosa isolate 80621; type: functional
Escherichia coli [11] = assay: Antibacterial activity against fluoroquinolone resistant Escherichia coli isolate 80083 harboring beta-lactamase CTX-M-15/OXA-1; type: functional
Escherichia coli [12] = assay: Antibacterial activity against fluoroquinolone resistant Escherichia coli isolate 85332 harboring beta-lactamase CTX-M-14/TEM-1; type: functional
Escherichia coli [13] = assay: Antibacterial activity against fluoroquinolone resistant Escherichia coli isolate 87164 harboring beta-lactamase CTX-M-15/TEM-1; type: functional
Escherichia coli [14] = assay: Antibacterial activity against fluoroquinolone resistant Escherichia coli isolate 89439 harboring beta-lactamase CTX-M-15/OXA-1; type: functional
Escherichia coli [15] = assay: Antibacterial activity against fluoroquinolone resistant Escherichia coli isolate 90087 harboring beta-lactamase CTX-M-15/OXA-1; type: functional
Escherichia coli [16] = assay: Antibacterial activity against fluoroquinolone resistant Escherichia coli isolate 91191 harboring beta-lactamase CTX-M-14/TEM-1; type: functional
Escherichia coli [17] = assay: Antibacterial activity against fluoroquinolone resistant Escherichia coli isolate 92756 harboring beta-lactamase CTX-M-14/TEM-1; type: functional
Escherichia coli [18] = assay: Antibacterial activity against fluoroquinolone resistant Escherichia coli isolate 98550 harboring beta-lactamase CTX-M-15/OXA-1; type: functional
Acinetobacter baumannii [19] = assay: Antibacterial activity against fluoroquinolone resistant Acinetobacter baumannii isolate ABO27; type: functional
Acinetobacter baumannii [20] = assay: Antibacterial activity against fluoroquinolone resistant Acinetobacter baumannii isolate ABO28; type: functional
Acinetobacter baumannii [21] = assay: Antibacterial activity against fluoroquinolone resistant Acinetobacter baumannii isolate ABO30; type: functional
[22] = Cytotoxicity against human JIMT1 cells assessed as reduction in cell viability after 48 hrs by MTS assay; type: toxicity, cell-based, JIMT-1
Pseudomonas aeruginosa [23] = assay: Antibacterial activity against Pseudomonas aeruginosa PAO1 assessed as outer membrane permeabilization by measuring increase in 1-N-phenylnaphthylamine measured […] for 4.5 mins by fluorescence assay; type: functional
Outline: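 PAO1 cells received NPN, then the test agent at 50, 32, 16 or 8 µg/mL, added at 120 s. Colistin at 5 µg/mL was the positive control. Uptake was followed as NPN fluorescence. The assay was run in triplicate, and each point is the mean of three determinations ± SEM.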

Pseudomonas aeruginosa [24] = assay: Antibacterial activity against Pseudomonas aeruginosa PAO1 assessed as fractional inhibitory concentration index after 18 hrs in presence of novobiocin by checkerboard method; type: functional
Outline: (§1)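 Checkerboard combinations of the hybrid with each partner antibiotic were tested against P. aeruginosa PAO1. Interaction is expressed as the fractional inhibitory concentration (FIC) index: ≤0.5 means synergy, 1–2 no interaction, ≥4 antagonism.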

Pseudomonas aeruginosa [25] = assay: Antibacterial activity against Pseudomonas aeruginosa PAO1 assessed as fractional inhibitory concentration index after 18 hrs in presence of erythromycin by checkerboard method; type: functional; outline: as §1
Pseudomonas aeruginosa [26] = assay: Antibacterial activity against Pseudomonas aeruginosa PAO1 assessed as fractional inhibitory concentration index after 18 hrs in presence of minocycline by checkerboard method; type: functional; outline: as §1
Pseudomonas aeruginosa [27] = assay: Antibacterial activity against Pseudomonas aeruginosa PAO1 assessed as fractional inhibitory concentration index after 18 hrs in presence of trimethoprim by checkerboard method; type: functional; outline: as §1
Pseudomonas aeruginosa [28] = assay: Antibacterial activity against Pseudomonas aeruginosa PAO1 assessed as fractional inhibitory concentration index after 18 hrs in presence of ceftazidime by checkerboard method; type: functional; outline: as §1
Pseudomonas aeruginosa [29] = assay: Antibacterial activity against Pseudomonas aeruginosa PAO1 assessed as fractional inhibitory concentration index after 18 hrs in presence of meropenem by checkerboard method; type: functional; outline: as §1
Pseudomonas aeruginosa [30] = assay: Antibacterial activity against Pseudomonas aeruginosa PAO1 assessed as fractional inhibitory concentration index after 18 hrs in presence of gentamicin by checkerboard method; type: functional; outline: as §1
Pseudomonas aeruginosa [31] = assay: Potentiation of ciprofloxacin induced antibacterial activity against pandrug-resistant Pseudomonas aeruginosa isolate 91433 assessed as ciprofloxacin MIC at <= […] ug/ml (reference value: 4 to 8 ug/ml); type: functional
Pseudomonas aeruginosa [32] = assay: Potentiation of moxifloxacin induced antibacterial activity against multidrug/extremely drug-resistant Pseudomonas aeruginosa isolate PA264-104354 assessed as moxifloxacin MIC at <= […] ug/ml (reference value: […] to […] ug/ml); type: functional
Pseudomonas aeruginosa [33] = assay: Antibacterial activity against multidrug/extremely drug-resistant Pseudomonas aeruginosa isolate PA259-96918 in presence of <= 4 ug/ml of ciprofloxacin (reference value: 2 ug/ml); type: functional
Pseudomonas aeruginosa [34] = assay: Antibacterial activity against multidrug/extremely drug-resistant/Pseudomonas aeruginosa isolate PA260-97103 in presence of <= 4 ug/ml of ciprofloxacin (reference value: 1 ug/ml); type: functional
Pseudomonas aeruginosa [35] = assay: Antibacterial activity against multidrug/extremely drug-resistant Pseudomonas aeruginosa isolate PA264-104354 in presence of <= 4 ug/ml of ciprofloxacin (reference value: 4 ug/ml); type: functional
Pseudomonas aeruginosa [36] = assay: Antibacterial activity against multidrug/extremely drug-resistant/pandrug-resistant Pseudomonas aeruginosa isolate PA259-96918 in presence of <= 4 ug/ml of moxifloxacin (reference value: 2 ug/ml); type: functional
Pseudomonas aeruginosa [37] = assay: Antibacterial activity against multidrug/extremely drug-resistant Pseudomonas aeruginosa isolate PA260-97103 in presence of <= 4 ug/ml of moxifloxacin (reference value: 1 ug/ml); type: functional
Pseudomonas aeruginosa [38] = assay: Antibacterial activity against pandrug-resistant Pseudomonas aeruginosa isolate 101243 in presence of <= 4 ug/ml of moxifloxacin (reference value: 8 ug/ml); type: functional
Pseudomonas aeruginosa [39] = assay: Antimicrobial activity against Pseudomonas aeruginosa PAO1 assessed as outer membrane damage at 8 ug/ml after 3 to 4 hrs by uranyl acetate staining based transmission electron microscopy; type: functional
Outline: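 PAO1 in Mueller-Hinton broth was exposed to 8 µg/mL at 37 °C (3 h in the legend, 4 h in the text). Untreated cells were the reference. Morphology was imaged by transmission electron microscopy at 75 kV.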

[40] = Inhibition of circular DNA translation in Escherichia coli S30 extract after 60 mins by luciferase reporter gene assay
Outline: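 Translation was run in an E. coli S30 extract with a luciferase read-out. Luminescence is expressed as a percentage of the no-antibiotic control, taken as 100%.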

With `COc1c(N2C[C@@H]3CCCN(CCCCCCCCCCCCO[C@@H]4[C@@H](O[C@H]5O[C@H](CO)[C@@H](O)[C@H](N)[C@H]5O)[C@H](N)C[C@H](N)[C@H]4O[C@H]4O[C@H](CN)[C@@H](O)C[C@H]4N)[C@@H]3C2)c(F)cc2c(=O)c(C(=O)O)cn(C3CC3)c12.Cl.Cl.Cl.Cl.Cl` the MIC (Pseudomonas aeruginosa [1]) was 2 µg/mL, the MIC (Escherichia coli [2]) was 128 µg/mL and the MIC (Klebsiella pneumoniae) was 1 µg/mL. For the same molecule, the MIC (Pseudomonas aeruginosa [3]) was 1 µg/mL, the MIC (Pseudomonas aeruginosa [4]) was 4 µg/mL and the MIC (Pseudomonas aeruginosa [5]) was 4 µg/mL. For the same molecule, the MIC (Pseudomonas aeruginosa [6]) was 4 µg/mL, the MIC (Pseudomonas aeruginosa [7]) was 4 µg/mL and the MIC (Pseudomonas aeruginosa [8]) was 4 µg/mL. The MIC (Pseudomonas aeruginosa [9]) was 2 µg/mL, the MIC (Pseudomonas aeruginosa [10]) was 8 µg/mL and the MIC (Escherichia coli [11]) was ≥ 64 µg/mL. For the same molecule, the MIC (Escherichia coli [12]) was ≥ 64 µg/mL, the MIC (Escherichia coli [13]) was ≥ 64 µg/mL and the MIC (Escherichia coli [14]) was ≥ 64 µg/mL. The MIC (Escherichia coli [15]) was ≥ 64 µg/mL, the MIC (Escherichia coli [16]) was ≥ 64 µg/mL and the MIC (Escherichia coli [17]) was ≥ 64 µg/mL. For the same molecule, the MIC (Escherichia coli [18]) was ≥ 64 µg/mL, the MIC (Acinetobacter baumannii [19]) was 8 to 64 µg/mL and the MIC (Acinetobacter baumannii [20]) was 8 to 64 µg/mL. The MIC (Acinetobacter baumannii [21]) was 8 to 64 µg/mL, the CC50 at 48 h [22] was > 30 µM and the Activity (Pseudomonas aeruginosa [23]) was “Dose-dependent effect”. For the same molecule, the “fractional inhibitory concentration index (FICI)” value (Pseudomonas aeruginosa [24]) was 0.12, the “fractional inhibitory concentration index (FICI)” value (Pseudomonas aeruginosa [25]) was 0.26 and the “fractional inhibitory concentration index (FICI)” value (Pseudomonas aeruginosa [26]) was 0.15. For the same molecule, the “fractional inhibitory concentration index (FICI)” value (Pseudomonas aeruginosa [27]) was 0.25, the “fractional inhibitory concentration index (FICI)” value (Pseudomonas aeruginosa [28]) was 0.37 and the “fractional inhibitory concentration index (FICI)” value (Pseudomonas aeruginosa [29]) was 2. The “fractional inhibitory concentration index (FICI)” value (Pseudomonas aeruginosa [30]) was 5, the MIC (Pseudomonas aeruginosa [31]) was 0.25 µg/mL and the MIC (Pseudomonas aeruginosa [32]) was 1 µg/mL. The MIC (Pseudomonas aeruginosa [33]) was < 0.5 µg/mL, the MIC (Pseudomonas aeruginosa [34]) was < 0.25 µg/mL and the MIC (Pseudomonas aeruginosa [35]) was < 0.5 µg/mL. The MIC (Pseudomonas aeruginosa [36]) was < 1 µg/mL, the MIC (Pseudomonas aeruginosa [37]) was 0.25 µg/mL and the MIC (Pseudomonas aeruginosa [38]) was < 1 µg/mL. For the same molecule, the Activity (Pseudomonas aeruginosa [39]) was “Active” and the IC50 [40] was 4.7 µM.
